Hits are enriched below; roughly 3.5% of the tested compounds scored in any of these assays.
MrgX1 allo act = allosterically activates human MrgX1 receptor signaling; MrgX1-HEK293, Fluo-4 calcium flux, FDSS; active compounds read high; hit rate 0.63% among 310,000; B-score at 10 µM;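 active = plate-corrected calcium response at least 3 library SD above typical, normal starting fluorescence, not activating the receptor alone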;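 also: compound read alongside a low EC10 to EC30 dose of BAM8-22 agonist; peak minus trough fluorescence over baseline measured at the second addition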
Target sequence (Q96LB2 whole entry, looked up): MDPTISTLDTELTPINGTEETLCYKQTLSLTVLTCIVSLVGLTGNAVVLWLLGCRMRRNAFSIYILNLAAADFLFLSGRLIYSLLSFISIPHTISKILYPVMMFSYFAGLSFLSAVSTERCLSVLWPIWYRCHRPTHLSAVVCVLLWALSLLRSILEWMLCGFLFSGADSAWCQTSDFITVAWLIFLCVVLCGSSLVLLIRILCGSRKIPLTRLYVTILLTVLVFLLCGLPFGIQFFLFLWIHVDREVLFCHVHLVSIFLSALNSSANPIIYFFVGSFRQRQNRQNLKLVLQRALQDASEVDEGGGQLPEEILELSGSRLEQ
RGS4 block = human RGS4 inhibition. P49798. HEK293 M3R/RGS4 inducible, Fluo-4 calcium flux; active compounds read high; triggered by carbachol at its EC20. B-score at 10 µM. hit rate 0.45% among 310,000. AID 463165;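 active = B-score, a plate-corrected calcium signal, over three deviations above library mean, with baseline fluorescence within five deviations of library mean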;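 also: RGS4 expression induced by doxycycline in cells with stable M3 receptor; B-score is computed from the integrated fluorescence ratio over baseline after carbachol; higher B-score means a larger calcium signal and so more RGS4 inhibition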
Target sequence (P49798 whole entry, looked up): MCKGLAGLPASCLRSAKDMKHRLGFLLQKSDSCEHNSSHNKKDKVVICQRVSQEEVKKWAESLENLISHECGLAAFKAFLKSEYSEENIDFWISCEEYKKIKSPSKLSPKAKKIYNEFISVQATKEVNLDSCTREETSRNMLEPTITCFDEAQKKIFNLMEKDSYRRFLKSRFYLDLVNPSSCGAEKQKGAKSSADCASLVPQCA
RGS4 pot = potentiators or activators of RGS4 | AID 463111 | hit rate 0.92% among 310,000 | HEK293 M3R/inducible RGS4, carbachol calcium flux Fluo4; active compounds read low | B-score at 10 µM;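 active = B-score of the integrated calcium signal more than 4 SD below the library mean, with starting fluorescence not abnormally high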;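 also: negative B-score means reduced calcium response which marks RGS4 activation or potentiation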
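System – HEK293 FlpIn-TREx cells, stable M3R, doxycycline-inducible RGS4 · Reagent – ECmax carbachol challenge · Times – compound preincubation 20 min at room temperature before agonist · Technique – Fluo4 fluorescence kinetic imaging of calcium · Measure – B score of integrated Fluo4 ratio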
MrgX1 agonist = activates human MrgX1 receptor signaling. Q96LB2. MrgX1-HEK293 cells, Fluo-4 calcium fluorescence, agonist mode; active compounds read high. B-score at 10 µM. hit rate 0.44% among 310,000. AID 588627;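 active = calcium response B-score plate-corrected fluorescence ratio at least 3 library SD, with starting fluorescence B-score inside 5 SD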
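Test system: HEK293 cells stably expressing human MrgX1 receptor; Input: fifteen thousand cells per well; Dosing: compound delivered in addition one of three; Schedule: overnight seeding, then 1 h dark dye loading; Technique: Fluo-4 NW calcium fluorescence; Measure: B-scored fluorescence response ratio; Controls: positive and negative controls per plate.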
MrgX1 antagonist = blocks BAM8-22 activation of human MrgX1 receptor. Q96LB2. MRGX1-HEK293 calcium flux, Fluo-4, BAM8-22 antagonism; active compounds read low. B-score at 10 µM. hit rate 1.3% among 310,000. AID 588676;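 active = calcium-response B-score plate-corrected more than 3 library SD below zero, starting fluorescence within 5 deviations, no agonist response on first addition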;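 also: peak minus trough fluorescence over baseline after final BAM8-22 challenge near maximal dose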
The depositor's hits bear a star; i = inactive; x = not tested or not shown.

SMILES | MrgX1 allo act | RGS4 block | RGS4 pot | MrgX1 agonist | MrgX1 antagonist
CCc1ccc2c(CN3CCc4ccccc43)cc(=O)oc2c1 | i | i | i | 37.5* | i
CCc1ccc(-c2nc(CSCC(=O)N3CCN(c4ccccn4)CC3)c(C)o2)cc1 | i | i | i | i | -7.1*
Brc1cccc(-c2nc3cccnc3nc2-c2cccc(Br)c2)c1 | i | i | -7.03* | i | i
O=C(NCCCN1CCN(Cc2ccccc2)CC1)c1nnc(Cc2c(F)cccc2Cl)o1 | i | i | i | i | -4.67*
O=c1c(/C=N\NS(=O)(=O)c2ccccc2)coc2ccc(Cl)cc12 | i | i | i | i | i
CC(C(=O)Nc1sc2c(c1C(=O)NCc1ccco1)CCCC2)N1C(=O)c2ccccc2C1=O (stereo not given) | i | i | i | i | i
CCn1c(Cc2cccs2)nnc1SCC(=O)Nc1ccc(OC)c(OC)c1 | i | i | i | i | -4.71*
CCCc1ccc(OCC(=O)O)cc1 | i | i | i | i | i
CCC1C(=O)NCCN1C(=O)CCc1nnc(CCc2ccc(OC)cc2)o1 (stereo not given) | i | i | i | i | -5.68*
O=C(c1cc(-c2ccccc2Cl)nc2ccccc12)N1CCC1 | i | i | i | i | i
CC(C)Oc1ccc(C(=O)NCCCNC(=O)c2cccnc2)cc1 | i | i | i | i | i
CN(C)c1ccc(C=C2C(=O)OC(C)(C)OC2=O)cc1 | i | i | i | i | i
COc1cccc(/C=N/NC(=O)c2oc3nc(-c4ccccc4)cc(-c4ccco4)c3c2N)c1 | i | i | i | i | -4.74*
FC(F)(F)c1ccccc1CNCc1ccc2c(c1)OCO2 | i | i | i | i | i
CC(C)(CO)C(O)C(=O)NCCC#N (stereo not given) | i | i | i | i | i
N#C/C(C(=O)NCc1ccccc1)=C1/N=C(NC(=O)c2ccco2)c2ccccc21 | i | i | i | i | i
Cc1ccc(NC(=O)/C(C#N)=C(\N)C(Cl)(Cl)Cl)nc1 | i | i | i | 27.7* | i
CCN(CC)CCOC(=O)c1cc(Cl)c(N)cc1OC | i | x | x | i | i
COc1cccc(/C=C/C(=O)Nc2ccc3nc4n(c(=O)c3c2)CCCC4)c1OC | i | i | i | i | i
CCCN(CC(=O)Nc1ccccc1OC)C(=O)c1cccc(S(=O)(=O)NCc2ccccc2)c1 | i | i | i | i | -6.07*
O=C(CCC1CCCCC1)NCCN1C2=NC[C@@H](Cc3ccccc3)N2C[C@H]1Cc1ccc(O)cc1 | i | i | -7.07* | i | i
O=C(O)CCC(=O)N1CCC(n2nnc3cc(C(F)(F)F)ccc32)CC1 | i | i | i | i | i
C#Cc1ccc(CN2CCC(Oc3cc(C(=O)NC4CC4)ccc3OC)CC2)cc1 | x | i | i | x | x
CCn1nc(NS(=O)(=O)c2ccccc2[N+](=O)[O-])c2cc3ccc(C)cc3nc21 | 9.19* | i | i | i | i
Cc1cccc2sc(NC(=O)C3CCN(S(=O)(=O)c4cc([N+](=O)[O-])ccc4Cl)CC3)nc12 | i | i | i | i | -6.8*
SMILES | MrgX1 allo act | RGS4 block | RGS4 pot | MrgX1 agonist | MrgX1 antagonist
C#CCN1C(=O)S/C(=C/C=C/c2ccc(N(C)C)cc2)C1=O | i | x | x | i | -5.34*
CCCCCc1cc(=O)oc2c(C(CCN3CCCC3)c3cc(OC)c(OC)c(OC)c3)c(OC)cc(OC)c12 (stereo not given) | i | i | i | i | -5.35*
COC(=O)C(C)(C)ONC(=O)Nc1ccc(Br)cc1 | i | i | i | i | i
COc1ccc(C(C)=O)cc1COC(=O)C1CC(=O)N(Cc2ccccc2)C1 (stereo not given) | i | i | i | i | i
O=C(NNC(=O)c1ccccc1Cl)c1cc2cc(OC(F)(F)F)ccc2[nH]1 | 7.53* | i | i | i | i
COc1cccc(CNc2cccc3cccnc23)c1O | 15.1* | i | i | i | i
CCc1nnc(NS(=O)(=O)c2ccc(N=Cc3c(C)[nH]n(-c4cccc(Cl)c4)c3=O)cc2)s1 | i | i | i | i | i
COc1cc(/C=C2\CC/C(=C\c3cc(OC)c(OC)c(OC)c3)C2=O)cc(OC)c1OC | i | i | i | i | i
O=c1c2ccc([N+](=O)[O-])cc2ncn1CCOc1cccc(Br)c1 | i | i | i | i | i
Cc1ccc(-n2c(C(C)C)nc3oc4ccccc4c(=O)c3c2=O)cc1 | i | i | i | i | i
CC(NC(=O)COc1ccc(/C=N/NC(=O)CO)cc1)c1ccccc1 (stereo not given) | i | i | i | i | i
CCCC(=O)Nc1ccc(-c2csc(N/N=C\c3ccncc3)n2)cc1 | i | i | -7.16* | i | -5.36*
O=C(c1ccc(S(=O)(=O)Nc2cccc(C(F)(F)F)c2)cc1)N1CCN(c2ccccc2O)CC1 | i | i | i | i | i
Oc1c(C=Nc2ccc(Cl)cn2)sc2ccccc12 | i | i | i | i | i
O=C(OC1CCCCC1)c1ccc(NC(=O)C2CCCCC2)cc1 | i | i | -7.01* | i | i
CCC(=O)Nc1nc(-c2ccc3c(c2)CC(C)N3S(C)(=O)=O)cs1 (stereo not given) | i | i | i | i | i
COC(=O)/C(=C/c1cn(C)c2ccccc12)[N+](=O)[O-] | x | 11.8* | i | x | x
COc1cccc(/C=N/n2c(N)c(S(=O)(=O)c3cccs3)c3nc4ccccc4nc32)c1OC | i | i | i | i | i
Cc1cc(NS(=O)(=O)c2ccc(NC(=S)NC(=O)c3cccc(S(=O)(=O)N(C)C)c3)cc2)no1 | 13.6* | i | i | i | i
CCn1c(N)nc2ccccc21 | i | i | i | i | i
CN(C)CCN(C(=O)c1ccc(S(=O)(=O)N(C)c2ccccc2)cc1)c1nc2cc3c(cc2s1)OCCO3 | i | i | -7.83* | i | i
Cn1c(=O)nc2n(Cc3ccccc3)c3cccc(Cl)c3cc-2c1=O | i | i | -9.36* | i | i
CCOc1ccc(N(CC(=O)Nc2ccccc2OCC)S(=O)(=O)c2c(C)noc2C)cc1 | i | i | i | i | i
O=C(c1ccc(Cl)cc1)C(CN1CCCCC1)c1ccccc1 (stereo not given) | i | i | -8.33* | i | i
Cc1cc(C)n2nc(C(=O)OCC(=O)N3C(C)CCCC3C)nc2n1 (stereo not given) | i | i | i | i | i
Nc1c(S(=O)(=O)c2cccc(Cl)c2)c2nc3ccccc3nc2n1/N=C/c1ccc(O)c(O)c1 | i | 15.5* | i | i | i
CCCCCNCC(=O)Nc1cccc(C(=O)Nc2cccc(C(F)(F)F)c2)c1 | i | i | i | i | -6.95*
O=C(CC(=O)c1cc(Cl)ccc1O)c1ccccc1 | i | i | i | i | -5.02*

Bioassay records as filed in PubChem BioAssay.
